Experiment [1] deals with Proto-oncogene tyrosine-protein kinase Src (Homo sapiens, UniProt P12931). As to the kind of experiment: Inhibitory activity against binding of Src protein tyrosine kinase SH2 domain to biotinylated EPQY*EEIPI Peptide by ELISA. An outline of the steps:
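It competes with test compounds against biotinylated EPQY*EEIPI (6.0 nM) on streptavidin-coated plates for 1 h at rt. Detection is anti-GST, then AP-conjugated secondary with pNPP at 405 nm. IC50 comes from nonlinear regression, adjusted to the on-plate control peptide.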

Experiment [2] has as its target Growth factor receptor-bound protein 2 (Homo sapiens, UniProt P62993). As to the kind of experiment: Inhibitory activity against binding of Growth factor receptor bound protein 2 to biotinylated KPFY*VNVEF Peptide by ELISA. The essentials:
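It is competed with test compounds against biotinylated KPFY*VNVEF (4.0 nM) captured on streptavidin plates for 1 h at rt. Bound GST is detected by rabbit anti-GST, then AP anti-rabbit with pNPP, read at 405 nm. IC50 comes from nonlinear regression, normalized to the on-plate control peptide.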
In general terms: An ELISA detects its analyte on a solid surface through an enzyme-linked reagent.

Experimental findings from ChEMBL document CHEMBL1132170, “Structural and conformational requirements for high-affinity binding to the SH2 domain of Grb2(1)” (J Med Chem, 1999) are described below.

By IC50 is commonly meant the midpoint of a concentration-inhibition curve. A lower IC50 goes with greater potency in that assay.

Square brackets hold non-standard residues; d marks the D form. Peptide text beside a SMILES is read from it. * marks the point of attachment. pY = N[C@@H](Cc1ccc(OP(=O)(O)O)cc1)C(=O)O; Propionyl = CCC(=O)*; NHBu = CCCCN*

Sequence of Growth factor receptor-bound protein 2 (P62993 whole entry): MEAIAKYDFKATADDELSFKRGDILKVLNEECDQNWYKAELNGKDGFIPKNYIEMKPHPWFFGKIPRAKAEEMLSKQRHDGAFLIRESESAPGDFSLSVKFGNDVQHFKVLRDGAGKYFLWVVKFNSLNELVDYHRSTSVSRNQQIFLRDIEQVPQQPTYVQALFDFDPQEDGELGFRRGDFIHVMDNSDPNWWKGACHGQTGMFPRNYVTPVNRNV
Sequence of Proto-oncogene tyrosine-protein kinase Src (P12931 2-536 limits assumed): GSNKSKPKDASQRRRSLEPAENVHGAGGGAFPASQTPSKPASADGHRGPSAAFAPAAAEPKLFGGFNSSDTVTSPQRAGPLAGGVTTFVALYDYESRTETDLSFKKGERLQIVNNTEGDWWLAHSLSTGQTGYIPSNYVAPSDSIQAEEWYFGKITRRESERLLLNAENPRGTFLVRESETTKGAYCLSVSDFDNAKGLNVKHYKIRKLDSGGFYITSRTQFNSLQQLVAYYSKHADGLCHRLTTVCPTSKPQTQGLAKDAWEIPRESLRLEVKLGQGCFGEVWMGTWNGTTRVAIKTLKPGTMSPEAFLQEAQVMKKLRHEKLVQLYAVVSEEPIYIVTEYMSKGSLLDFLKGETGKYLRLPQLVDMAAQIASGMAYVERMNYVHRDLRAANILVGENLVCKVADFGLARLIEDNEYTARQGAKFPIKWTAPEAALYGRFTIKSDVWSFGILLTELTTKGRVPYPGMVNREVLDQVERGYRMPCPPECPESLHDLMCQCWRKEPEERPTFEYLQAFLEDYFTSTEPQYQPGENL

`CC(C)[C@@H]1NC(=O)[C@H](Cc2ccc(OP(=O)(O)O)cc2)NC(=O)CNC(=O)[C@@H]2CCCN2C(=O)[C@H](C(C)C)NC(=O)[C@H](CC(N)=O)NC1=O`: the IC50 in experiment [1] is over 100 µM. In experiment [2], `CC(C)[C@H]1NC(=O)[C@H](Cc2ccc(OP(=O)(O)O)cc2)NC(=O)CNC(=O)[C@@H]2CCCN2C(=O)[C@@H](C(C)C)NC(=O)[C@H](CC(N)=O)NC1=O` displayed a concentration for half-maximal inhibition (IC50) of 520 nM. Take `CC(C)[C@H]1NC(=O)[C@H](Cc2ccc(OP(=O)(O)O)cc2)NC(=O)CNC(=O)[C@H]2CCCN2C(=O)[C@@H](C(C)C)NC(=O)[C@H](CC(N)=O)NC1=O`: the half-maximal inhibitory concentration (IC50) in experiment [1] is over 100 µM; in experiment [2] it was 10800 nM. For the compound `CC(C)[C@@H]1NC(=O)[C@H](Cc2ccc(OP(=O)(O)O)cc2)NC(=O)CCCCCCNC(=O)[C@@H]2CCCN2C(=O)[C@H](C(C)C)NC(=O)[C@H](CC(N)=O)NC1=O`, the IC50 in experiment [1] is over 100 µM. Turning to `CC(C)[C@H]1NC(=O)[C@H](Cc2ccc(OP(=O)(O)O)cc2)NC(=O)CCCCCCNC(=O)[C@@H]2CCCN2C(=O)[C@@H](C(C)C)NC(=O)[C@H](CC(N)=O)NC1=O`, the IC50 in experiment [2] stood at 600 nM. In the case of `CC(=O)N[C@H]1CCCCNC(=O)[C@H]2CCCN2C(=O)[C@H](C(C)C)NC(=O)[C@@H](CC(N)=O)NC(=O)[C@H](CC(C)C)NC(=O)[C@@H](Cc2ccc(OP(=O)(O)O)cc2)NC1=O`, the half-inhibitory concentration (IC50) in experiment [1] is over 150 µM; in experiment [2], 1340 nM.

For the compound `CC(=O)N[C@H]1CCCCNC(=O)[C@H]2CCCN2C(=O)[C@H](CC2CCCCC2)NC(=O)[C@@H](CC(N)=O)NC(=O)[C@H](C(C)C)NC(=O)[C@@H](Cc2ccc(OP(=O)(O)O)cc2)NC1=O`, the IC50 in experiment [1] was over 150 µM; in experiment [2], 110 nM. On the same counts, the results for `CC(=O)N[C@@H]1CCCCNC(=O)[C@H]2CCCN2C(=O)[C@H](C(C)C)NC(=O)[C@@H](CC(N)=O)NC(=O)[C@H](C(C)C)NC(=O)[C@@H](Cc2ccc(OP(=O)(O)O)cc2)NC1=O` are 73 µM and 180 nM. As for `CC(=O)N[C@H]1CSSC[C@@H](C(=O)O)NC(=O)[C@H]2CCCN2C(=O)[C@H](C(C)C)NC(=O)[C@@H](CC(N)=O)NC(=O)[C@H](C(C)C)NC(=O)[C@@H](Cc2ccc(OP(=O)(O)O)cc2)NC1=O`, in experiment [1], the IC50 is 38 µM.

In turn, `CC(C)[C@@H]1NC(=O)[C@H](Cc2ccc(OP(=O)(O)O)cc2)NC(=O)OCCCCCNC(=O)[C@@H]2CCCN2C(=O)[C@H](C(C)C)NC(=O)[C@H](CC(N)=O)NC1=O` registered an IC50 in experiment [1] of over 100 µM.

`CC(C)[C@H]1NC(=O)[C@H](Cc2ccc(OP(=O)(O)O)cc2)NC(=O)OCCCCCNC(=O)[C@@H]2CCCN2C(=O)[C@@H](C(C)C)NC(=O)[C@H](CC(N)=O)NC1=O` yielded an IC50 in experiment [2] of 710 nM. For `CC(=O)N[C@H]1CCCCNC(=O)[C@H]2CCCN2C(=O)[C@H](C(C)C)NC(=O)[C@@H](CC(N)=O)NC(=O)[C@H](C(C)C)NC(=O)[C@@H](Cc2ccc(OP(=O)(O)O)cc2)NC1=O`, the results for the IC50 in experiment [1] and in experiment [2] were over 150 µM and 70 nM, respectively.

With `CC(=O)N[C@H]1CCCCNC(=O)[C@H]2CCCN2C(=O)[C@H](C(C)C)NC(=O)[C@@H](CC(N)=O)NC(=O)[C@H](CC2CCCCC2)NC(=O)[C@@H](Cc2ccc(OP(=O)(O)O)cc2)NC1=O`, the 50% inhibitory concentration (IC50) in experiment [1] was over 150 µM; in experiment [2] it was 1610 nM. In experiment [2], `CC(C)[C@H](NC(=O)[C@H](CC(N)=O)NC(=O)[C@@H](NC(=O)[C@H](Cc1ccc(OP(=O)(O)O)cc1)NC(=O)[C@H](Cc1ccccc1)NC(=O)[C@@H]1CCCN1C(=O)[C@@H](N)CCCCN)C(C)C)C(=O)N[C@@H](CCC(=O)O)C(=O)N[C@@H](Cc1ccccc1)C(=O)O` (H-KPF[pY]VNVEF-OH) displayed an IC50 of 700 nM. On to `CCCCNC(=O)[C@@H]1CCCN1C(=O)[C@@H](NC(=O)[C@H](CC(N)=O)NC(=O)[C@@H](NC(=O)[C@H](Cc1ccc(OP(=O)(O)O)cc1)NC(=O)CC)C(C)C)C(C)C` (Propionyl-[pY]VNVP-NHBu), for which the results for the concentration for half-maximal inhibition (IC50) in experiment [1] and in experiment [2] were over 100 µM and 1630 nM, respectively.
